Each block holds one molecule with its values, some of them ahead of it.
Legend:
HepG2 cells = test: Cellular uptake and metabolism of α-MG; format: in vitro ADME, human; conditions: 24 h after addition of α-MG, control cultures; nd: not detected
How it was run: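 HepG2 monolayers, 2 days post-confluence, received 9.0 μM compound as a DMSO stock added to 10% FBS medium for 24 h. Activated cultures had 10 ng/mL TNF-α for 4 h and a PBS wash first. Medium and cells were collected separately, extracted and analysed by RP-HPLC for free and glucuronidated/sulfated xanthones. Quantification used retention time, UV spectrum and five-point standard curves, as % of initial amount; mean ± SD, n ≥ 5.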

Caco-2 cells = test: Cellular uptake, metabolism and transport of α-MG on Transwell inserts; format: in vitro ADME, human; conditions: 24 h after addition of α-MG, control cultures; nd: not detected
How it was run: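 Caco-2 cells were differentiated 21–25 days post-confluence on Transwell inserts. Compound (12 μM) in Tween 40 micelles was added apically for 24 h. Activated cultures had 5 ng/mL IL-1β for 4 h, then a PBS wash. Apical medium, basolateral medium and cell monolayer were collected separately and analysed by RP-HPLC for free and conjugated xanthones. Amounts are % of initial compound; mean ± SD, n ≥ 5.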

[1] = system: LPS-induced production of NO in RAW 264.7 cells; test: LPS-induced production of NO; format: cell-based, murine; conditions: Mus musculus, RAW264.7, read-out: inhibition of LPS-induced production of NO
How it was run: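 RAW 264.7 cells, 2 days post-confluence, were pretreated 2 h with compound (DMSO stock into 10% FBS medium). They were then stimulated 16 h with 5 ng/mL E. coli O111:B4 LPS. NO production was estimated as medium nitrite by the Griess reaction.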

THP-1 cells = test: Cellular uptake and metabolism of α-MG; format: in vitro ADME, human; conditions: 24 h after addition of α-MG, control cultures; nd: not detected
How it was run: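 THP-1 monocytes were differentiated with 100 nM PMA for 48 h, then exposed 24 h to 5.2 μM compound (DMSO stock into 10% FBS medium). Activated cultures were pre-exposed to 5 ng/mL LPS for 4 h and washed with PBS. Spent medium and cells were collected separately, extracted and analysed by RP-HPLC for free and glucuronidated/sulfated xanthones. Amounts are % of initial compound; mean ± SD, n ≥ 5.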

intracellular xanthone, HepG2 (HepG2 cells): 44 ± 5 pmol/dish
intracellular xanthone, Caco-2 (Caco-2 cells): 100 ± 17 pmol/dish
SMILES: COc1c(O)cc2oc3cc4c(c(O)c3c(=O)c2c1CC=C(C)C)C=CC(C)(C)O4 [9-hydroxycalabaxanthone]

SMILES: COC(=O)[C@@H](N)CCCNC(N)=N[N+](=O)[O-] [L-NAME, reference compound]
inhibition at 200 µM [1]: 30%

intracellular xanthone, THP-1 (THP-1 cells): 66 ± 2 pmol/dish
SMILES: COc1c(O)cc2oc3cc(O)c(CC=C(C)C)c(O)c3c(=O)c2c1CCC(C)(C)O [garcinone D]
